Measurements gathered from unrelated publications.
Each line is one published result; the experiments were not run side by side. pIC50: −log10 of the molar value. In brackets after ≈: the same amount, converted by molar mass.

The MIC of `OC(Cn1cncn1)(Cn1cncn1)c1ccc(F)cc1F` is reported as 2 µg/mL (≈ 6.53 µM) (Candida albicans; microbial growth, broth dilution; ATCC60193).
`OC(Cn1cncn1)(Cn1cncn1)c1ccc(F)cc1F` gave an MFC of over 64 µM (Candida albicans; microbial killing, broth dilution; SP3903; 48 h).
`O=c1ccc2nc3ccc(O)cc3oc-2c1` has an MIC of over 32 µg/mL (Enterococcus faecium; microbial growth; 24 h).
`CC(=O)N1CCN(c2ccc(OCC3COC(Cn4ccnc4)(c4ccc(Cl)cc4Cl)O3)cc2)CC1` (centres unmarked) gave an MFC of over 64 µM (Candida albicans; microbial killing, broth dilution; 58288; 48 h).
For `O=C(CCc1ccccc1)Nc1ncccn1`, the MIC80 was over 100 µM (Candida albicans; microbial growth; 48 h).
For `N.N.[Cl][Pt][Cl]`, the pIC50 was 4.25 (CCD 19Lu; cell growth or viability, MTT; 72 h).
For `O=c1ccc2nc3ccc(OCc4ccc([N+](=O)[O-])o4)cc3oc-2c1`, the MIC was over 32 µg/mL (Enterococcus faecium; microbial growth; 24 h).
The MIC80 of `Cc1cnc(NC(=O)/C=C/c2cccs2)nc1` is reported as 25 µM (≈ 6.13 µg/mL) (Candida albicans; microbial growth; 48 h).
